Results from different studies.
Protocols differ between the studies behind these lines.
CDK6 with cyclin D3: Cyclin-dependent kinase 6, with cyclin D3 (CDK6, Homo sapiens, UniProt Q00534)
CDK6: Cyclin-dependent kinase 6 (CDK6, Homo sapiens, UniProt Q00534)
CDK6 with cyclin D1: Cyclin-dependent kinase 6, with cyclin D1 (CDK6, Homo sapiens, UniProt Q00534)

Cc1ccc(Nc2nccc(N(C)c3ccc4c(C)n(C)nc4c3)n2)cc1S(N)(=O)=O
inhibition (CDK6 with cyclin D3; enzyme activity, inhibitor; 10 µM): 38%

CC(C)(C)c1nc2c(s1)c1nc(N)ncc1c1ccc(NS(=O)(=O)c3c(F)cccc3F)c(F)c12
remaining activity (CDK6 with cyclin D3; enzyme activity, inhibitor, radiometric; 1 µM): 97%

CC(C)(O)[C@H]1CC[C@H](Nc2ccc3ncc(-c4cccc(C(F)(F)F)c4)n3n2)CC1
remaining activity (CDK6 with cyclin D3; enzyme activity, inhibitor; 1 µM): 96.4%

CNC(=O)c1cc(Oc2ccc(NC(=O)Nc3ccc(Cl)c(C(F)(F)F)c3)cc2)ccn1
inhibition (CDK6 with cyclin D3; enzyme activity, inhibitor; 0.3 µM): -11%

O=C(Nc1cnn(-c2csc(C(=O)NC3COC3)c2)c1)Nc1ccccc1Cl
remaining activity (CDK6 with cyclin D3; enzyme activity, inhibitor; 5 µM): 114%

CCN(CC)CCNC(=O)c1c(C)[nH]c(/C=C2\C(=O)Nc3ccc(F)cc32)c1C
inhibition (CDK6 with cyclin D3; enzyme activity, inhibitor; 0.3 µM): 13%

Nc1nc(Nc2ccc(S(N)(=O)=O)cc2)sc1C(=O)c1ccccc1[N+](=O)[O-]
inhibition (CDK6; enzyme activity, inhibitor; 0.1 µM): 85%

CC(C)(C)c1nc(-c2cccc(NS(=O)(=O)c3c(F)cccc3F)c2F)c(-c2ccnc(N)n2)s1
remaining activity (CDK6 with cyclin D1; enzyme activity, inhibitor, radiometric; 1 µM): 104%

O=C1NC(=O)c2cc(Nc3ccc(F)cc3)c(Nc3ccc(F)cc3)cc21
remaining signal (CDK6 with cyclin D1; cell-free assay; 0.5 µM): 99%

Cc1cc(NC(=O)c2cccc3cc(-c4cccc5[nH]nc(N)c45)ccc23)ccc1F
activity vs control (CDK6 with cyclin D3; enzyme activity, inhibitor; 0.1 µM): 94%

CCCS(=O)(=O)Nc1ccc(F)c(C(=O)c2c[nH]c3ncc(-c4ccc(Cl)cc4)cc23)c1F
inhibition (CDK6 with cyclin D3; enzyme activity, inhibitor; 1 µM): < 10%

N#CCCc1ccc2c(c1)-c1[nH]c3ccc([N+](=O)[O-])cc3c1CC(=O)N2
remaining signal (CDK6 with cyclin D3; cell-free assay; 0.5 µM): 26%

Cc1ccc(C(=O)NCc2ccsc2)cc1C#Cc1cn(C(C)C)c2ncnc(N)c12
activity vs control (CDK6 with cyclin D3; enzyme activity, inhibitor; 1 µM): 101%

O=C(Nc1cnn(-c2csc(C(=O)NC3COC3)c2)c1)Nc1c(F)cccc1Cl
remaining activity (CDK6 with cyclin D3; enzyme activity, inhibitor; 5 µM): 92.6%

Cn1cnc(Br)c1C1=CN(c2ncnc3[nH]cnc23)CCS1
inhibition (CDK6; enzyme activity, inhibitor, radiometric; 50 nM): 22%

O=C1Nc2ccc(Cl)cc2C1=Cc1cc(Cl)c(O)c(Cl)c1
remaining signal (CDK6 with cyclin D1; cell-free assay; 0.5 µM): 97%

CCCOc1ccc(OC)c(F)c1C(=O)c1ccc(C(=O)N[C@@H]2CNC[C@H]2NC(=O)c2ccc3[nH]ncc3c2)cc1
remaining activity (CDK6 with cyclin D3; enzyme activity, inhibitor; 10 µM): 83%
